# Assay results from ChEMBL document CHEMBL4732039, “Introduction of a cyano group at the 2-position of an (R,S)-3-hydroxy-2-(phosphonomethoxy)propyl (HPMP) derivative of thymine elicits selective anti-HBV activity” (RSC Med Chem, 2021).
# pEC50: −log10 of the molar value.
# Key:
# Human betaherpesvirus 5 [1] = assay: Antiviral activity against HCMV AD169 infected in human embryonic lung cells; type: functional, cell-based; conditions: Human betaherpesvirus 5, AD169, Lung
# Human betaherpesvirus 5 [2] = assay: Antiviral activity against HCMV AD169 infected in human HFF cells assessed as reduction in virus-induced cytopathic effect incubated for 14 days by cell-titer glo assay; type: functional, cell-based; conditions: Human betaherpesvirus 5, AD169, HFF, 336 h; for EC90: time 14 day
# [3] = system: Human immunodeficiency virus 1; assay: Antiviral activity against HIV-1 3B infected in human MT4 cells assessed as reduction in virus-induced cytopathic effect measured after 5 days by MTT assay; type: functional, organism-based; conditions: for EC50: mt4
# Summary of the method: (§1)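 MT-4 cells infected with wild-type HIV-1 IIIB or HIV-2 ROD. Protection read out by MTT assay. Cytotoxicity was assessed in parallel in uninfected MT-4 cells.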
# [4] = Cytotoxicity against human HFF cells assessed as reduction in cell viability incubated for 14 days by cell titer glo assay; type: cell-based; conditions: time 14 day
# Hepatitis B virus = assay: Antiviral activity against HBV infected in human HepG2.2.2.15 cells assessed as inhibition of viral replication preincubated for 3 days followed by media replenishment with fresh drug and further incubated for 3 days by qPCR analysis; type: functional, organism-based; conditions: for pEC50: HepG2 2.2.15; for EC90: HepG2 2.2.15, 144 h, time 6 day
# Summary of the method: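 HepG2 2.2.15 human hepatoblastoma cells, carrying two copies of wild-type HBV (strain ayw) genome and constitutively producing virus. Extracellular HBV DNA copy number from released virions quantified by real-time TaqMan qPCR. […] Lamivudine (3TC) was the positive control.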
# [5] = system: Human immunodeficiency virus 2; assay: Antiviral activity against HIV-2 ROD infected in human MT4 cells assessed as reduction in virus-induced cytopathic effect measured after 5 days by MTT assay; type: functional, organism-based; conditions: for EC50: mt4; summary of the method: as §1
# [6] = Selectivity index, ratio of CC50 of human HFF cells to EC50 of antiviral activity against VZV; type: toxicity; conditions: read-out: Ratio CC50/EC50
# Human alphaherpesvirus 3 = assay: Antiviral activity against VZV infected in human HFF cells assessed as reduction in virus-induced cytopathic effect incubated for 14 days by cell-titer glo assay; type: functional, organism-based; conditions: Human alphaherpesvirus 3, HFF, 336 h; for EC90: time 14 day
# [7] = Cytotoxicity against human HepG2.2.2.15 cells assessed as reduction in cell viability incubated for 6 days by cell titer glo assay; type: cell-based; conditions: time 6 day
# [8] = Selectivity index, ratio of CC50 of human HepG2.2.2.15 cells to EC50 of antiviral activity against HBV infected in human HepG2.2.2.15 cells; type: toxicity, cell-based; conditions: read-out: Ratio CC50/EC50
# [9] = Selectivity index, ratio of CC50 for human HFF cells to EC50 for antiviral activity against HCMV AD169
SMILES,pEC50 (Human betaherpesvirus 5 [1]),pEC50 (Human betaherpesvirus 5 [2]),EC90 (Human betaherpesvirus 5 [2]),EC50 [3],CC50 at 336 h [4],pEC50 (Hepatitis B virus),EC90 (Hepatitis B virus),EC50 [5],selectivity ratio [6],pEC50 (Human alphaherpesvirus 3),EC90 (Human alphaherpesvirus 3),CC50 at 144 h [7],selectivity ratio [8],Ratio CC50/EC50 [9],"pEC50 ([3]; Human immunodeficiency virus 1, 3B, MT4, 120 h, read-out: EC50)","pEC50 ([5]; Human immunodeficiency virus 2, ROD, MT4, 120 h, read-out: EC50)"
Nc1ncnc2c1ncn2C[C@@H](CO)OCP(=O)(O)O,6.00,,,,,,,,,,,,,,,
CCN(CC)CC.N#CC(CO)(Cn1ccc(N)nc1=O)OCP(=O)(O)O (stereo not drawn),,< 3.82,> 150 µM,Not Active,> 150 µM,< 4.00,> 100 µM,Not Active,1,< 3.82,> 150 µM,> 100 µM,1,1,,
CCN(CC)CC.N#CC(CO)(Cn1cnc2c(N)ncnc21)OCP(=O)(O)O (stereo not drawn),,5.96,> 150 µM,Not Active,> 150 µM,5.44,9.9 µM,Not Active,1,3.97,> 150 µM,> 100 µM,,>137,,
CCN(CC)CC.N#CC(CO)(Cn1cnc2c(=O)[nH]c(N)nc21)OCP(=O)(O)O (stereo not drawn),,5.70,> 30 µM,,102 µM,< 4.00,> 100 µM,,47,5.68,> 30 µM,> 100 µM,1,50,4.29,4.47
CCN(CC)CC.Cc1cn(CC(C#N)(CO)OCP(=O)(O)O)c(=O)[nH]c1=O (stereo not drawn),,< 3.82,> 150 µM,Not Active,> 150 µM,6.48,0.79 µM,Not Active,1,< 3.82,> 150 µM,> 100 µM,> 302000,1,,
CCN(CC)CC.N#CC(CO)(Cn1ccc(=O)[nH]c1=O)OCP(=O)(O)O (stereo not drawn),,< 3.82,> 150 µM,Not Active,> 150 µM,< 4.00,> 100 µM,Not Active,1,< 3.82,> 150 µM,> 100 µM,1,1,,
Nc1nc2c(ncn2COC(CO)CO)c(=O)[nH]1 [GANCICLOVIR],,6.05,74.2 µM,,> 150 µM,,,,,,,,,,,
